Columns and labels:
Type in all cases: cell-based
[1] = Cytotoxicity against human Raji cells assessed as cell viability at 1000 molar ratio after 48 hrs; conditions: read-out: Activity
Summary of the method: (§1)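 Raji cells (EBV genome-carrying, Burkitt's lymphoma-derived) grown in RPMI-1640 and incubated 48 h at 37 °C with 4 mmol n-butyric acid, 32 pmol TPA (20 ng/mL) and test agent at 10–1000 mol ratio/TPA (0.32–32 nmol). Viability given as percentage of Raji cells; n = 3, ±S.D.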

[2] = test system: Raji; experiment: Inhibition of 12-O-tetradecanoylphorbol-13-acetate induced EBV-early antigen activation in human Raji cells at 10 molar ratio relative to control; conditions: human gammaherpesvirus 4
Summary of the method: (§2)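 Raji cells in RPMI-1640 treated 48 h at 37 °C with n-butyric acid (4 mmol), TPA (32 pmol = 20 ng/mL) and test agent at 10, 100, 500 or 1000 mol ratio/TPA (0.32–32 nmol). EA-positive cells in smears detected by indirect immunofluorescence; induction expressed relative to TPA positive control (100%), n = 3, ±S.D.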

[3] = Cytotoxicity against human Raji cells assessed as cell viability at 10 molar ratio after 48 hrs; conditions: read-out: Activity; summary of the method: as §1
[4] = Cytotoxicity against human Raji cells assessed as cell viability at 100 molar ratio after 48 hrs; conditions: read-out: Activity; summary of the method: as §1
[5] = Cytotoxicity against human Raji cells assessed as cell viability at 500 molar ratio after 48 hrs; conditions: read-out: Activity; summary of the method: as §1
[6] = test system: Raji; experiment: Inhibition of 12-O-tetradecanoylphorbol-13-acetate induced EBV-early antigen activation in human Raji cells at 1000 molar ratio relative to control; conditions: human gammaherpesvirus 4; summary of the method: as §2
[7] = test system: Raji; experiment: Inhibition of 12-O-tetradecanoylphorbol-13-acetate induced EBV-early antigen activation in human Raji cells at 500 molar ratio relative to control; conditions: human gammaherpesvirus 4; summary of the method: as §2
[8] = test system: Raji; experiment: Inhibition of 12-O-tetradecanoylphorbol-13-acetate induced EBV-early antigen activation in human Raji cells at 100 molar ratio relative to control; conditions: human gammaherpesvirus 4; summary of the method: as §2

Structure (SMILES) | viability at 48 h, 1000 molar ratio [1] [%] | EBV-EA activation relative to TPA control [2] [%] | viability at 48 h, 10 molar ratio [3] [%] | viability at 48 h, 100 molar ratio [4] [%] | viability at 48 h, 500 molar ratio [5] [%] | EBV-EA induction remaining (% of TPA control) [6] [%] | EBV-EA induction remaining (% of TPA control) [7] [%] | EBV-EA induction remaining (% of TPA control) [8] [%]
C=C(CO)C(CC)C[C@@H](O)[C@@](C)(O)[C@H]1CC[C@@]2(O)C3=CC(=O)[C@@H]4C[C@@H](O)[C@@H](O)C[C@]4(C)[C@H]3CC[C@]12C (some centres not stated) | 70 | 95.8 | > 80 | > 80 | > 80 | 4.6 | 49.1 | 72.6
C[C@@H]1C(=O)O[C@H](C)[C@H]1CC(=O)[C@](C)(O)[C@H]1CC[C@@]2(O)C3=CC(=O)[C@@H]4C[C@@H](O)[C@@H](O)C[C@]4(C)[C@H]3CC[C@]12C | 60 | 100 | > 80 | > 80 | > 80 | 20.9 | 61.9 | 84.5
C/C=C(/C)C(=O)O[C@@H]1CC[C@]2(CO2)[C@]2(COC(C)=O)[C@@H](OC(C)=O)C[C@@H](C)[C@](C)(C[C@H](O)C3=CC(=O)OC3)[C@@H]12 | 50 | 100 | > 80 | > 80 | > 80 | 0 | 55.8 | 76.3
C/C=C(/C)C(=O)O[C@@H]1CC[C@]2(CO2)[C@]2(COC(C)=O)[C@@H](OC(C)=O)C[C@@H](C)[C@](C)(C[C@H](OC(C)=O)C3=CC(=O)OC3)[C@@H]12 | 60 | 100 | > 80 | > 80 | > 80 | 0 | 42.6 | 73.5
CC(C)(O)CC[C@@H](O)[C@@](C)(O)[C@H]1CC[C@@]2(O)C3=CC(=O)[C@@H]4C[C@@H](O)[C@@H](O)C[C@]4(C)[C@H]3CC[C@]12C | 70 | 100 | > 80 | > 80 | > 80 | 0 | 73.7 | 90.1
CC(C)(O)CC[C@@H](O)[C@](C)(O)[C@H]1CC[C@@]2(O)C3=CC(=O)[C@]4(O)C[C@@H](O)[C@@H](O)C[C@]4(C)[C@H]3CC[C@]12C [POLYPODINE B] | 70 |  | > 80 | > 80 | > 80 |  |  | 
CC(=O)OC[C@@]12[C@@H](OC(C)=O)C[C@@H](C)[C@](C)(C[C@H](OC(C)=O)C3=CC(=O)OC3)[C@H]1[C@H](OC(C)=O)CC[C@]21CO1 [AJUGAPANTIN A] | 70 | 100 | > 80 | > 80 | > 80 | 10.6 | 54.7 | 79.2
C=C(C)C(C[C@@H](O)[C@@](C)(O)[C@H]1CC[C@@]2(O)C3=CC(=O)[C@@H]4C[C@@H](O)[C@@H](O)C[C@]4(C)[C@H]3CC[C@]12C)C(C)O (some centres not stated) [DECUMBESTERONE] | 70 | 100 | > 80 | > 80 | > 80 | 0 | 24.7 | 66
CCC1=C(C)C(=O)O[C@@H]([C@](C)(O)[C@H]2CC[C@@]3(O)C4=CC(=O)[C@@H]5C[C@@H](O)[C@@H](O)C[C@]5(C)[C@H]4CC[C@]23C)C1 | 60 | 100 | > 80 | > 80 | > 80 | 17.5 | 58.2 | 81
C/C=C(/C)C(=O)O[C@@H](C[C@@]1(C)[C@H](C)C[C@H](OC(C)=O)[C@]2(COC(C)=O)[C@@H]1[C@H](OC(=O)/C(C)=C\C)CC[C@]21CO1)C1=CC(=O)OC1 | 70 | 100 | > 80 | > 80 | > 80 | 18.4 | 47.2 | 71.5
CC1(C)C[C@H](O)C[C@@]2(C)OC(=O)C=C12 [LOLIOLIDE] | 60 | 88 | > 80 | > 80 | > 80 | 5.1 | 26.8 | 59.6
C[C@@H]1C(=O)O[C@H](C)[C@H]1C[C@@H](O)[C@](C)(O)[C@H]1CC[C@@]2(O)C3=CC(=O)[C@]4(O)C[C@@H](O)[C@@H](O)C[C@]4(C)[C@H]3CC[C@]12C | 70 | 100 | > 80 | > 80 | > 80 | 0 | 51.9 | 80.2
COc1cc(C(=O)O)ccc1O [VANILLIC ACID] | 60 | 90.2 | > 80 | > 80 | > 80 | 0 | 46.2 | 73.9
O=c1cc(-c2ccc(O)cc2)oc2cc(O)cc(O)c12 [APIGENIN] | 50 | 100 | > 80 | > 80 | > 80 | 31.5 | 65.9 | 83.7
CC(C)(O)CC[C@@H](O)[C@@](C)(O)[C@H]1CC[C@@]2(O)C3=CC(=O)[C@]4(O)C[C@@H](O)[C@@H](O)C[C@]4(C)[C@H]3CC[C@]12C |  | 100 |  |  |  | 0 | 23.4 | 65.9

From ChEMBL document CHEMBL1144067, “Cancer chemopreventive agents (antitumor-promoters) from Ajuga decumbens” (J Nat Prod, 1999)
